Results on nine compounds are retold here after publication PMC6467724 (Journal of medicinal chemistry, 2018).

Data set [1] can be described thus: Microsomal stability assay, rat liver microsomes. Type of data set: in vitro ADME, rat (male Sprague-Dawley). The conditions noted are these: for Clhep (hepatic clearance), Rat: predicted from Clint, Qh 70 mL/min/kg.
Data set [2] is described as follows: Microsomal stability assay, mouse liver microsomes. The data set is classed as in vitro ADME, mouse (male CD-1). The conditions noted are these: for Clhep (hepatic clearance), Mouse: predicted from Clint, Qh 90 mL/min/kg.
Data set [3] can be described thus: Microsomal stability assay, human liver microsomes. Type of data set: in vitro ADME. The conditions noted are these: for Clhep (hepatic clearance), Human: predicted from Clint, Qh 21 mL/min/kg.
A short description of data set [4]: PK and tissue distribution assay, single oral dose. The data set is classed as in vivo, BALB/c mice. The conditions noted are these: for concentration at 4 h: BALB/c, mouse, po, 25 mg/kg.
The nature of data set [5]: Mouse acute toxicity assay. The data set is classed as in vivo. The conditions noted are these: single oral dose 200 mg/kg, mice n=3, 48 h.
The test system of data set [6] is Y strain T. cruzi CYP51A. Briefly: CYP51 activity inhibition. Type of data set: biochemical, Trypanosoma cruzi. The conditions noted are these: Figure S1. A digest of the protocol:
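Y-strain T. cruzi CYP51A was expressed in E. coli and purified. Substrate was [3-3H]eburicol at 50 μM final and test compound at 1.1 μM final. After 60 s preincubation at 37 °C, 100 μM NADPH started the reaction. It ran 60 min, EtOAc extraction stopped it, and % inhibition was measured in triplicate, mean ± SD.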

A further data set addresses L. infantum CYP51 (Leishmania infantum, UniProt A2TEF2). Put plainly: Spectral titration. Type of data set: binding. To be noted: 0.5 μM CYP51, inhibitor 0.1–1 μM.
Data set [7] deals with Y strain T. cruzi CYP51A. Briefly: Spectral titration. The data set is classed as binding, Trypanosoma cruzi. The conditions noted are these: 0.5 μM CYP51, inhibitor 0.1–1 μM. A digest of the protocol: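 Y-strain T. cruzi CYP51A was expressed in E. coli and purified. It was titrated at 0.5 μM with test compound (0.1–1 μM) in 5 cm pathlength cuvettes. Difference spectra were read as Δ(A430−A411). Apparent dissociation constants came from nonlinear fits of absorbance change versus ligand concentration to the Morrison quadratic (tight-binding) equation.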

[8] abbreviates: rat pooled liver microsomes 0.5 mg/mL, 1 μM test compound.
The mark [9] stands for this setting: mouse pooled liver microsomes 0.5 mg/mL, 1 μM test compound.
Setting [10] is: human pooled liver microsomes 0.5 mg/mL, 1 μM test compound.
Where [11] appears, read: 4 hours after single oral 25 mg/kg, Balb/c mice, ±SEM, n=2, nd = below 0.1 μM.
The mark [12] stands for this setting: Balb/c mice, single oral dose 25 mg/kg.

Turning to “(R)-N-(1-(3-Chloro-4´-(trifluoromethyl)-[1,1´-biphenyl]-4-yl)-2-(1H-imidazol-1-yl)ethyl)-4-(5-(pyridin-4-yl)-1,3,4-oxadiazol-2-yl)benzamide [Compound 3]”, the “Clhep (hepatic clearance), Rat” value in data set [1] is 29.9 mL/min/kg body weight. For the same compound, in data set [1] (setting [8]), the “Clint (estimated intrinsic clearance), Rat” value (“Clint … Rat” below) is 52.3 mL/min/kg body weight and the “t½ (in vitro half-life), Rat” value is on record as 54 min. Also, in data set [2] (setting [9]), the “Clint (estimated intrinsic clearance), Mouse” value (“Clint … Mouse” for short) is 99.0 mL/min/kg body weight and the “t½ (in vitro half-life), Mouse” value is reported as 55 min. In data set [2], the “Clhep (hepatic clearance), Mouse” value was 47.1 mL/min/kg body weight. In addition, in data set [3] (setting [10]), the “Clint (estimated intrinsic clearance), Human” value (“Clint … Human” below) is on record as 23.5 mL/min/kg body weight and the “t½ (in vitro half-life), Human” value was 53 min. Further, in data set [3], the “Clhep (hepatic clearance), Human” value was 11.1 mL/min/kg body weight. Besides, in data set [4] (setting [11]), the “Tissue distribution, Heart” value amounted to 0.1 µM; the “Tissue distribution, Liver” value came out at 0.4 µM; the “Tissue distribution, Lung” value worked out at 1 ± 1 µM.

In the case of `O=C(N[C@@H](Cn1ccnc1)c1ccc(Cl)cc1Cl)c1ccc(-c2nnc(-c3ccc(F)c(F)c3)o2)cc1` [Compound 9, (R)-N-(1-(2,4-Dichlorophenyl)-2-(1H-imidazol-1-yl)ethyl)-4-(5-(3,4-difluorophenyl)-1,3,4-oxadiazol-2-yl)benzamide], the “Clhep (hepatic clearance), Rat” value in data set [1] is given as 21.4 mL/min/kg body weight. Moreover, the “Clint … Rat” value in data set [1] (setting [8]) is recorded as 30.9 mL/min/kg body weight. Also, the “Clint … Mouse” value in data set [2] (setting [9]) is given as 55.8 mL/min/kg body weight. Moreover, the “Clhep (hepatic clearance), Mouse” value in data set [2] is 34.5 mL/min/kg body weight. In data set [3] (setting [10]), the “Clint … Human” value was 7.53 mL/min/kg body weight. For the same compound, in data set [3], the “Clhep (hepatic clearance), Human” value was 5.54 mL/min/kg body weight. The “Acute toxicity, clinical observation” value in data set [5] is recorded as “No detectable side effects”. For the same compound, the “Inhibition of Y strain T. cruzi CYP51A enzymatic activity” value with Y strain T. cruzi CYP51A [6] is “stronger potency”. On L. infantum CYP51, the “Apparent binding affinity to L. infantum CYP51” value is “low nanomolar concentration range”. In addition, the “Apparent binding affinity to Y strain T. cruzi CYP51A” value at Y strain T. cruzi CYP51A [7] is reported as “low nanomolar concentration range”.

In the case of `O=C(N[C@@H](Cn1ccnc1)c1ccc(-c2ccc(F)cc2)cc1Cl)c1ccc(-c2nnc(-c3ccccn3)o2)cc1` [Compound 2, (R)-N-(1-(3-Chloro-4´-fluoro-[1,1´-biphenyl]-4-yl)-2-(1H-imidazol-1-yl)ethyl)-4-(5-(pyridin-2-yl)-1,3,4-oxadiazol-2-yl)benzamide], the “Clhep (hepatic clearance), Rat” value in data set [1] is given as 20.8 mL/min/kg body weight. In addition, in data set [1] (setting [8]), the “Clint … Rat” value is 29.7 mL/min/kg body weight. Also, the “Clint … Mouse” value in data set [2] (setting [9]) is recorded as 105 mL/min/kg body weight. Besides, the “Clhep (hepatic clearance), Mouse” value in data set [2] is 48.4 mL/min/kg body weight. In addition, the “Clint … Human” value in data set [3] (setting [10]) was 22.3 mL/min/kg body weight. Besides, the “Clhep (hepatic clearance), Human” value in data set [3] is 10.8 mL/min/kg body weight. For the same compound, the “Plasma life time (time until the compound becomes undetectable)” value (shortened to “Plasma life time”) in data set [4] (setting [12]) turned out to be 10 h.

Regarding `O=C(N[C@@H](Cn1ccnc1)c1ccc(-c2ccccc2)cc1Cl)c1ccc(-c2nnc(-c3ccccc3)o2)cc1` [Compound 4, (R)-N-(1-(3-Chloro-[1,1´-biphenyl]-4-yl)-2-(1H-imidazol-1-yl)ethyl)-4-(5-phenyl-1,3,4-oxadiazol-2-yl)benzamide], the “Clhep (hepatic clearance), Rat” value in data set [1] is 46.9 mL/min/kg body weight. Besides, in data set [1] (setting [8]), the “Clint … Rat” value is on record as 142 mL/min/kg body weight. For the same compound, the “Clint … Mouse” value in data set [2] (setting [9]) is 34.2 mL/min/kg body weight. The “Clhep (hepatic clearance), Mouse” value in data set [2] is 24.8 mL/min/kg body weight. For the same compound, the “Clint … Human” value in data set [3] (setting [10]) was 20.9 mL/min/kg body weight. Further, the “Clhep (hepatic clearance), Human” value in data set [3] is reported as 10.5 mL/min/kg body weight. Also, in data set [4] (setting [12]), the “Plasma life time” value is less than 10 h. Further, the “Plasma Cp, max” value in data set [4] (Balb/c mice, single oral dose 25 mg/kg, nd = below 0.1 μM (detection limit)) was 28 µM.

Regarding `O=C(N[C@@H](Cn1ccnc1)c1ccc(-c2ccc(F)cc2)cc1Cl)c1ccc(-c2nnc(-c3ccccc3)o2)cc1` [VFV-Cl, (R)-N-(1-(3-Chloro-4´-fluoro-[1,1´-biphenyl]-4-yl)-2-(1H-imidazol-1-yl)ethyl)-4-(5-phenyl-1,3,4-oxadiazol-2-yl)benzamide], the “Clhep (hepatic clearance), Rat” value in data set [1] is 23.6 mL/min/kg body weight. The “Clint … Rat” value in data set [1] (setting [8]) was 35.5 mL/min/kg body weight. In addition, the “Clint … Mouse” value in data set [2] (setting [9]) was 59.8 mL/min/kg body weight. Moreover, the “Clhep (hepatic clearance), Mouse” value in data set [2] is reported as 35.9 mL/min/kg body weight. In addition, the “Clint … Human” value in data set [3] (setting [10]) was 13.9 mL/min/kg body weight. The “Clhep (hepatic clearance), Human” value in data set [3] is reported as 8.35 mL/min/kg body weight. Moreover, the “Increase of concentrations in tissues at 50 mg/kg” value in data set [4] (50 mg/kg vs 25 mg/kg, data not shown) is “about 1.5 fold”. Besides, in data set [4] (3 and 10 h after single oral 25 mg/kg, HPLC (Figure 4)), the “Metabolism ([M+34] metabolite) when extracted from mice plasma” value is listed as “almost no metabolism”.

Consider `CS(=O)(=O)c1ccc(-c2ccc([C@H](Cn3ccnc3)NC(=O)c3ccc(-c4nnc(-c5ccccc5)o4)cc3)c(Cl)c2)cc1` [Compound 6, (R)-N-(1-(3-Chloro-4´-(methylsulfonyl)-[1,1´-biphenyl]-4-yl)-2-(1H-imidazol-1-yl)ethyl)-4-(5-phenyl-1,3,4-oxadiazol-2-yl)benzamide], for which the “Clhep (hepatic clearance), Rat” value in data set [1] is recorded as 31.7 mL/min/kg body weight. For the same compound, the “Clint … Rat” value in data set [1] (setting [8]) is recorded as 58.1 mL/min/kg body weight. Moreover, the “Clint … Mouse” value in data set [2] (setting [9]) is reported as 127 mL/min/kg body weight. For the same compound, the “Clhep (hepatic clearance), Mouse” value in data set [2] is 52.6 mL/min/kg body weight. In addition, the “Clint … Human” value in data set [3] (setting [10]) is listed as 11.6 mL/min/kg body weight. The “Clhep (hepatic clearance), Human” value in data set [3] is given as 7.46 mL/min/kg body weight. Further, the Oral bioavailability entry in data set [4] (single oral 25 mg/kg, no trace in plasma or tissues except intestine) was “not orally bioavailable”.

As for `[2H]c1c([2H])c([2H])c(-c2ccc([C@H](Cn3ccnc3)NC(=O)c3ccc(-c4nnc(-c5ccccc5)o4)cc3)c(Cl)c2)c([2H])c1[2H]` [Compound 5, (R)-N-(1-(3-Chloro-[1,1´-biphenyl]-4-yl-2´,3´,4´,5´,6´-d5)-2-(1H-imidazol-1-yl)ethyl)-4-(5-phenyl-1,3,4-oxadiazol-2-yl)benzamide], the “Clhep (hepatic clearance), Rat” value in data set [1] was 45.6 mL/min/kg body weight. Moreover, the “Clint … Rat” value in data set [1] (setting [8]) is 131 mL/min/kg body weight. For the same compound, in data set [2] (setting [9]), the “Clint … Mouse” value was 220 mL/min/kg body weight. In data set [2], the “Clhep (hepatic clearance), Mouse” value is 63.9 mL/min/kg body weight. The “Clint … Human” value in data set [3] (setting [10]) is listed as 21.2 mL/min/kg body weight. Also, the “Clhep (hepatic clearance), Human” value in data set [3] is recorded as 10.6 mL/min/kg body weight. Further, the concentration at 4 h in data set [4] (blood) turned out to be 4 ± 2 µM; in data set [4] (brain), 0.2 µM; in data set [4] (heart), 3 ± 0.5 µM; in data set [4] (lung), 26 ± 4 µM. In addition, the “Plasma life time” value in data set [4] (setting [12]) is less than 16 h. Also, the “Cp,max, fold lower (vs compound 4)” value in data set [4] (single oral 25 mg/kg) was 2 fold.

Consider `O=C(N[C@@H](Cn1ccnc1)c1ccc(Cl)cc1Cl)c1ccc(-c2nnc(-c3ccc(OCC(F)(F)F)cc3F)o2)cc1` [Compound 8, (R)-N-(1-(2,4-Dichlorophenyl)-2-(1H-imidazol-1-yl)ethyl)-4-(5-(2-fluoro-4-(2,2,2-trifluoroethoxy)phenyl)-1,3,4-oxadiazol-2-yl)benzamide], for which the “Clhep (hepatic clearance), Rat” value in data set [1] was 33.5 mL/min/kg body weight. Further, the “Clint … Rat” value in data set [1] (setting [8]) is listed as 64.3 mL/min/kg body weight. Also, the “Clint … Mouse” value in data set [2] (setting [9]) is recorded as 87.7 mL/min/kg body weight. Further, the “Clhep (hepatic clearance), Mouse” value in data set [2] is 44.4 mL/min/kg body weight. Moreover, the “Clint … Human” value in data set [3] (setting [10]) is 16.5 mL/min/kg body weight. Moreover, in data set [3], the “Clhep (hepatic clearance), Human” value is reported as 9.24 mL/min/kg body weight.

Consider `O=C(N[C@@H](Cn1ccnc1)c1c(F)cc(-c2ccc(F)cc2)cc1F)c1ccc(-c2nnc(-c3ccccc3)o2)cc1` [Compound 7, (R)-N-(2-(1H-Imidazol-1-yl)-1-(3,4´,5-trifluoro-[1,1′-biphenyl]-4-yl)ethyl)-4-(5-phenyl-1,3,4-oxadiazol-2-yl)benzamide], for which the “Clhep (hepatic clearance), Rat” value in data set [1] is given as 31.1 mL/min/kg body weight. The “Clint … Rat” value in data set [1] (setting [8]) is recorded as 55.8 mL/min/kg body weight. Besides, the “Clint … Mouse” value in data set [2] (setting [9]) is on record as 237 mL/min/kg body weight. Also, the “Clhep (hepatic clearance), Mouse” value in data set [2] is recorded as 65.2 mL/min/kg body weight. Moreover, the “Clint … Human” value in data set [3] (setting [10]) is 19.4 mL/min/kg body weight. In data set [3], the “Clhep (hepatic clearance), Human” value is recorded as 10.1 mL/min/kg body weight. For the same compound, the “Acute toxicity, clinical observation” value in data set [5] is reported as “No detectable side effects”. Further, the “Plasma life time” value in data set [4] (setting [12]) is greater than 24 h. In addition, the “Inhibition of Y strain T. cruzi CYP51A enzymatic activity” value with Y strain T. cruzi CYP51A [6] is given as “completely inhibited”. Further, at L. infantum CYP51, the “Apparent binding affinity to L. infantum CYP51” value is “low nanomolar concentration range”. Moreover, at Y strain T. cruzi CYP51A [7], the “Apparent binding affinity to Y strain T. cruzi CYP51A” value is “low nanomolar concentration range”.
